Screening results from PubChem.
CHOP UPR activ: activators of apoptotic CHOP UPR arm, primary screen, cell-based, CHO-CHOP luciferase reporter, luminescence, uHTS. UPR activation; percent of tunicamycin response over DMSO baseline. activation, % at 10 µM. 330,000 compounds, 0.34% hits;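 active = at 10 µM dose, activation of 40% or more, normalized to positive control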;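 note: 100% = tunicamycin at 10 µg/mL and 0% = DMSO alone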
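Evaluation: % reporter activation, DMSO baseline versus tunicamycin full activation; System: CHO-CHOP luciferase reporter cell line; Input: 500 cells/well; Incubation: 6 h compound treatment, 37 °C; Measured by: Steady-Glo luciferase luminescence; Dosing: one dose, 10 µM in 0.5% DMSO; Buffer or medium: F12 medium, 10% FBS; Benchmarks: positive tunicamycin 10 µg/mL, negative DMSO alone.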
Beta cell apopt: inhibitors of cytokine-induced beta cell apoptosis, primary screen, luminescence; INS-1E cytokine-induced death, ATP luminescence, 48 h; percent of positive-control rescue, neutral wells zero; protection from apoptosis, % (concentration not given with the values); 300,000 compounds, 0.8% hits;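 active = Every replicate reaches about 75%, or at least half do and their mean reaches it too, limit read from the data; inconclusive = At least half of replicates reach the limit but their mean does not; inactive = Under half of replicates reach the limit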;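 note: 0% = cytokine-treated negative control wells and 100% = positive control rescue; higher means more ATP so stronger rescue from cytokine killing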
T cruzi repl: inhibitors of intracellular T. cruzi growth, primary screen, luminescence, NIH3T3 host cells. T. cruzi beta-gal in NIH3T3, 90 h. inhibition, % (concentration not given with the values). 300,000 compounds, 1.4% hits. AID 1885, 2009;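 active = mean inhibition across valid replicates above about 55%, limit read from the data; inconclusive = mean below that limit but half or more replicates reach it; inactive = mean below it, under half of replicates reach it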;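 note: signal also drops with host cell toxicity which is not excluded here; 0% = plate median of DMSO wells and 100% = zero luminescence signal; higher percent means less beta-gal luminescence so fewer parasites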
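System: mouse NIH/3T3 fibroblasts infected with β-gal-expressing T. cruzi Tulahuen C4 / Input: NIH/3T3 cells, 5,000 per well / Buffer or medium: Low-serum DMEM with 2% FBS / Probe or stimulus: 5000 reporter trypomastigotes per well / Schedule: ≥90 h infection period, 3 h prior cell attachment / Measured by: GalScreen luminescence, 60 min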
UPR XBP1 act: activators of adaptive XBP1 UPR arm, primary screen, cell-based, CHO-XBP1 luciferase reporter, luminescence, uHTS; IRE1-XBP1 UPR activation; percent of tunicamycin response, DMSO as zero; activation, % at 20 µM; 330,000 compounds, 0.33% hits; AID 463104, 2010;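 active = versus positive control, 20 µM dose yields 30% or more activation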;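 note: 100% = tunicamycin at 10 µg/mL and 0% = DMSO only wells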
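Assay system: IRE1-XBP1 luciferase reporter CHO line. Input: 1000 cells/well. Buffer or medium: F12 with 10% serum. Doses: 20 µM, 1% DMSO. Times: overnight seeding at 37 °C, 6 h compound treatment at 37 °C. Technique: Steady-Glo luciferase glow luminescence, 10 min after reagent addition.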
Mdm2 MdmX PPI: inhibitors of human Mdm2-MdmX association, primary screen, cell-based, luminescence, split luciferase, SaOS-2, uHTS | Protein Mdm4 (Homo sapiens) + E3 ubiquitin-protein ligase Mdm2 (Homo sapiens), … | SaOS-2 split-luciferase Mdm2/MdmX complementation | inhibition, % at 8 µM | 330,000 compounds, 3% hits;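 active = inhibition of at least 50% at 8 µM in the primary screen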
CSC inhib: cancer stem cell viability inhibitors, primary screen, luminescence; cancer stem cell-like cells viability; 300,000 compounds, 1.1% hits; AID 2717, 2010; inhibition, % at 7.5 µM; in the data active = inhibition above about 75%; inconclusive = no clear call, values can overlap the other calls; tested in HMLE shEcad cells
Mdm2 MdmX conf: Mdm2-MdmX complex disruptors, retested hits, confirmation, luminescence, single concentration. shares compounds with Mdm2 MdmX PPI. Mdm2-MdmX binding, luminescent assay. inhibition, % at 8 µM. 10,000 compounds, 55% hits; in the data active = inhibition above about 40%
Full FLuc ctr: full-length luciferase signal inhibition, confirmation, counter-screen for Mdm2/MdmX interaction inhibitor project, cell-based, single concentration, SaOS-2 | SaOS-2 full-length luciferase counterscreen, luminescence | shares compounds with Mdm2 MdmX PPI | AID 504607, 2011 | 6,200 compounds, 77% hits | inhibition, % at 8 µM;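 active = mean inhibition at 8 µM reaching about 37%, which flags the compound as non-specific, limit read from the data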;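 note: p53-null SaOS-2 cells with luciferase driven by a doxycycline-inducible promoter; compound on cells about two nights before reading with doxycycline added after day one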
* = called active by the depositor; u = inconclusive; x = not tested or not shown. An excerpt weighted towards active compounds, which were near 5% of everything screened.

SMILES	CHOP UPR activ	Beta cell apopt	T cruzi repl	UPR XBP1 act	Mdm2 MdmX PPI	CSC inhib	Mdm2 MdmX conf	Full FLuc ctr
O=c1cc(-c2ccc(O)c(O)c2)oc2c1ccc1ccccc12	0	-6	x	8	24	41	x	x
Cc1ccc(CS(=O)(=O)c2ccccc2-c2nnc(-c3ccc(Cl)cc3)o2)cc1	0	-1	-13	-5	55*	0	18	x
CCN(CC)S(=O)(=O)c1ccc(C(=O)NCC2(N3CCOCC3)CCCCC2)cc1	0	1	x	-4	-12	-9	x	x
CCN1CCN(c2ccc(S(=O)(=O)N3CCCCC3)cc2NC(=O)Cc2ccc(Cl)c(Cl)c2)CC1	2	14	63*	-3	64*	-3	38	80*
COc1ccc(-c2csc(NC(=O)c3ccc(OCC(=O)N4CCOCC4)c(OC)c3)n2)cc1OC	1	9	-11	6	58*	24	39	x
O=C(Nc1ccc(N2CCN(C(=O)c3ccc(Cl)cc3)CC2)cc1)c1cc2ccccc2o1	5	6	4	-1	9	-4	x	x
O=C1CC(c2ccco2)Cc2c1cnn2-c1nc2ccccc2s1 (stereo not drawn)	0	0	-7	-2	50*	-20	6	x
Oc1ccc(NC(=S)N=Nc2c(O)[nH]c3ccc(Br)cc23)cc1	3	x	-48	-3	70*	x	74*	42*
CCOC(=O)C1CCCN(C(c2ccccn2)c2c(C)[nH]c3ccccc23)C1 (stereo not drawn)	3	-8	-20	2	53*	1	4	x
CC(C)CN(C(=O)c1ccc2c(c1)OCCO2)c1c(N)n(Cc2ccccc2)c(=O)[nH]c1=O	0	x	-16	0	-5	0	x	x
COc1ccc(/C=C(/NC(=O)c2ccccc2)c2nc3ccccc3[nH]2)cc1OC	5	10	3	-1	6	-7	x	x
Cc1nn(-c2ccccc2)c2c1C(c1ccc(Cl)cc1)N(c1ccccc1)C(=O)N2 (stereo not drawn)	0	-3	14	1	11	2	x	x
CC1(c2nnc(-c3cccc(Cl)c3)o2)CC(c2cccnc2)=NO1 (stereo not drawn)	3	x	2	1	10	-2	x	x
CC(C)c1ccc(NC(=S)NCCc2c[nH]c3ccccc23)cc1	2	2	35	-1	12	59	x	x
Cn1ncc2c(Nc3ccccc3Cl)nc(Nc3ccccc3Cl)nc21	0	3	24	10	54*	7	7	x
O=C(NCCc1ccccc1)C(=O)NCC1CCCN1S(=O)(=O)c1cccs1 (stereo not drawn)	0	-1	3	-1	14	6	x	x
CCOc1ccccc1NC(=O)c1cccc(NC(=O)c2ccco2)c1	-1	17	0	3	62*	60	67*	64*
CN(C)CCCNC(=O)c1ccccn1	-1	-11	-18	1	-11	-17	x	x
Cc1ccc(OCCCN2C(=O)C(=O)c3cccc(C)c32)cc1	-3	-3	-1	1	20	-10	x	x
COC(=O)c1ccc(C(=O)OC)c(NC(=O)CN(C)Cc2ccccc2)c1	-1	-6	25	-2	11	-2	x	x
Cc1c(C(=O)OCCOC(C)C)[nH]c2c1C(=O)CC(c1ccco1)C2 (stereo not drawn)	-2	40	1	14	64*	54	48*	86*
CCOc1ccc(CCN2C(=O)C(=O)N([C@H](CCCN(C)Cc3ccccc3)CNCc3ccccc3)C[C@@H]2C(C)C)cc1	2	x	22	1	66*	x	56*	58*
CCOc1ccc(-n2c(=O)c3c4c(sc3n(CC(=O)NCc3ccco3)c2=O)CCC4)cc1	-1	-2	16	1	73*	2	0	x
COc1ccc(/C=C/c2cc[n+](C(=O)Cc3ccccc3)cc2)cc1	0	3	x	-1	63*	8	52*	45*
COc1ccc(C(=O)NC2CCN(CC(=O)Nc3cccc(OC)c3)CC2)cc1	-1	2	-9	-5	-24	-5	x	x
SMILES	CHOP UPR activ	Beta cell apopt	T cruzi repl	UPR XBP1 act	Mdm2 MdmX PPI	CSC inhib	Mdm2 MdmX conf	Full FLuc ctr
C=CCN(CC=C)C(=O)c1ccc(OC2CCN(C(C)=O)CC2)c(OC)c1	1	-7	-7	0	6	1	x	x
C=CC(=O)N=c1sc2ccccc2n1-c1ccccc1	15	x	-161	-5	82*	48	80*	37*
O=C1C2CCCN2C(=S)N1c1cc(Cl)ccc1Cl (stereo not drawn)	-1	x	x	-3	-8	x	x	x
CCCCNCC1C(Oc2ccc(Cl)cc2)C(=O)N1c1ccccc1C (stereo not drawn)	1	22	43	2	15	7	x	x
Cc1cc(N/N=C/c2cccc([N+](=O)[O-])c2)nc(-n2nc(C)cc2C)n1	0	59	-55	1	15	29	x	x
O=[N+]([O-])c1ccc(NC(=S)NCc2ccc(F)cc2)cc1	-1	x	25	-6	74*	45	22	x
COc1cc(C(CCN2CCCC(C)C2)c2c(OC)cc(OC)c3c(-c4ccccc4)cc(=O)oc23)cc(OC)c1OC (stereo not drawn)	7	14	48	4	82*	15	25	x
Cc1onc(-c2ccccc2Cl)c1C(=O)N1CCCCC1C (stereo not drawn)	0	-8	3	-4	-2	-9	x	x
O=C(Nc1nc2ccccc2s1)c1cc(-c2ccccc2)nn1-c1ccccc1	7	111*	21	0	86*	44	47*	110*
O=C(N/N=C/c1cccnc1)c1cccc(NC(=O)c2cccc(Br)c2)c1	2	2	11	-4	8	x	x	x
COc1ccccc1NS(=O)(=O)c1cccc(N=C2N=C(N)c3ccccc32)c1	-2	-8	-7	2	51*	4	24	x
COc1cc(-c2nn3c(-c4ccccc4)nnc3s2)cc(OC)c1OC	-1	7	19	1	19	0	x	x
Fc1cccc(C2NN=C(c3ccccc3)S2)c1 (stereo not drawn)	-3	15	-7	-3	-184	8	x	x
Cc1ccc2sc(NNC(=O)c3cc(-c4cccs4)nc4ccccc34)nc2c1C	x	x	43	x	x	38	x	x
